This passage reports Ki and IC50 results from ChEMBL document CHEMBL1828602, “CNS and antimalarial activity of synthetic meridianin and psammopemmin analogs” (Bioorg Med Chem, 2011).

For experiment [1], the target named is T1, 5-hydroxytryptamine receptor 1A (Homo sapiens, UniProt P08908).
T1 sequence (P08908 whole entry): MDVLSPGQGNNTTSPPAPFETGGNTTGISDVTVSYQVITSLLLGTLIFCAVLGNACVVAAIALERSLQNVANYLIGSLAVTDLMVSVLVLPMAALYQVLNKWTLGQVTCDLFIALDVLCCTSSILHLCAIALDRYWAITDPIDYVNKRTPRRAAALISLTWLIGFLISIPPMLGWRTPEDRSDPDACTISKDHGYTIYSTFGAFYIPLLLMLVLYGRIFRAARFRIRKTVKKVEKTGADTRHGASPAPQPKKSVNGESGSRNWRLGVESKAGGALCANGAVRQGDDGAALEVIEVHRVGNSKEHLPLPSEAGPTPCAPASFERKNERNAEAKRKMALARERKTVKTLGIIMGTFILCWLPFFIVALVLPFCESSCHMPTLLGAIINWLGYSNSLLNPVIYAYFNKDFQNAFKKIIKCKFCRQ
As to the kind of experiment: Displacement of [3H]8-OH-DPAT from 5-HT1A receptor after 1.5 hrs by scintillation counting. (In general: Displacement assays read how much labelled ligand stays bound in the presence of the test substance.)

The target in experiment [2] is 5-hydroxytryptamine receptor 5A (Homo sapiens, UniProt P47898). As to the kind of experiment: Displacement of [3H]LSD from 5-HT5A receptor after 1.5 hrs by scintillation counting.
For experiment [3], the target named is T2, 5-hydroxytryptamine receptor 2C (Homo sapiens, UniProt P28335).
T2 sequence (P28335 whole entry): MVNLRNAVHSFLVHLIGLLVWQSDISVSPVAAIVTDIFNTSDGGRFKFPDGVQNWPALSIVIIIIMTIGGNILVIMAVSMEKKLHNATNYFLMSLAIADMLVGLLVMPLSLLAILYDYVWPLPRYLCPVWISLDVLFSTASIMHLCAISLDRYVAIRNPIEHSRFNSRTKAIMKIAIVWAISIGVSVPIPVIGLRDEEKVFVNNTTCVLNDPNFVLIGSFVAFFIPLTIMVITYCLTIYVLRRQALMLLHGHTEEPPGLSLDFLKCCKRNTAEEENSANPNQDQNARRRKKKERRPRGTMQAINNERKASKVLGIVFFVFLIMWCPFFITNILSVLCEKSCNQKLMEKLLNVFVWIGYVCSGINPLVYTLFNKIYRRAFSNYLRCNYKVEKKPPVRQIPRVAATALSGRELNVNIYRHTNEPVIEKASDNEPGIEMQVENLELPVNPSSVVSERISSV
The experiment is described as follows: Displacement of [3H]mesulergine from 5-HT2C receptor after 1.5 hrs by scintillation counting.

Experiment [4] concerns the target 5-hydroxytryptamine receptor 2B (Homo sapiens, UniProt P41595). The experiment is described as follows: Displacement of [3H]LSD from 5-HT2B receptor after 1.5 hrs by scintillation counting.
The target in experiment [5] is T3, Muscarinic acetylcholine receptor M5 (Homo sapiens, UniProt P08912).
T3 sequence (P08912 whole entry): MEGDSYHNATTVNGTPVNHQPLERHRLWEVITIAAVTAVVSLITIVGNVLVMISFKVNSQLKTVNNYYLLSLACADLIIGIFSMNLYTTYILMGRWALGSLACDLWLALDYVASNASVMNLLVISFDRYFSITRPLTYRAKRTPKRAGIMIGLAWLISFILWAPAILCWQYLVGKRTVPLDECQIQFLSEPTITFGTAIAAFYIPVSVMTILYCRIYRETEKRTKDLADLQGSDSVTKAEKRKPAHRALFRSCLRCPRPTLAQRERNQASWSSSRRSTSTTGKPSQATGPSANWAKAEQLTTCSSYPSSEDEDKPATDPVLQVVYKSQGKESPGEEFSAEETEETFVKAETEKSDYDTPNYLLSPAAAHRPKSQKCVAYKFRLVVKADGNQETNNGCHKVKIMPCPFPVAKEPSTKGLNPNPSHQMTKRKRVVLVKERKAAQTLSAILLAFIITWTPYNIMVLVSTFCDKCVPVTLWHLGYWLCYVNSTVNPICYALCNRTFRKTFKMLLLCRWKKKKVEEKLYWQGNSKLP
As to the kind of experiment: Displacement of [3H]QNB from muscarinic acetylcholine M5 receptor after 1.5 hrs by scintillation counting.

Experiment [6] deals with 5-hydroxytryptamine receptor 1D (Homo sapiens, UniProt P28221). The experiment is described as follows: Displacement of [3H]5-carboximidotryptamine from 5-HT1D receptor after 1.5 hrs by scintillation counting.
Experiment [7] deals with D(1B) dopamine receptor (Homo sapiens, UniProt P21918). The experiment is described as follows: Displacement of [3H][…] from dopamine D5 receptor after 1.5 hrs by scintillation counting.
The target of experiment [8] is 5-hydroxytryptamine receptor 7 (Homo sapiens, UniProt P34969). The experiment is described as follows: Displacement of [3H]LSD from 5-HT7 receptor after 1.5 hrs by scintillation counting.
The target of experiment [9] is Sodium-dependent dopamine transporter (Homo sapiens, UniProt Q01959). The experiment is described as follows: Displacement of [3H]WIN35428 from DAT after 1.5 hrs by scintillation counting.
In experiment [10] the test system is Plasmodium falciparum. As to the kind of experiment: Antimalarial activity against transgenic Plasmodium falciparum 3D7 infected in human A positive erythrocytes after 72 hrs by luciferase reporter gene assay. The class given is functional, organism-based. The settings on record: 3D7, 72 h. A digest of the protocol:
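Luciferase-expressing P. falciparum 3D7 kept in RPMI 1640 without phenol red, 10% heat-inactivated A+ human plasma, 4% washed A+ erythrocytes, 90% N2/5% O2/5% CO2, 37 °C. Ring-stage cultures (>70% rings) diluted to 0.5% parasitemia, 1.5% hematocrit. Eleven-point duplicate twofold series, final 100 to 0.098 µg/mL. Incubated 72 h, frozen at −20 °C, lysed, luminescence read (5 s integration). IC50 by nonlinear regression.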
(In a reporter assay the amount or activity of a reporter protein is the signal.)

For experiment [11], the system named is A549. As to the kind of experiment: Cytotoxicity against human A549 cells after 72 hrs. The experiment is classed as cell-based. A digest of the protocol: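 A549 cells at 12,000 per well in DMEM F12 (no HEPES or phenol red) with 2% FBS and 1% penicillin–streptomycin, preincubated 24 h at 37 °C, 5% CO2. Compounds then added, 72 h incubation. Viability by MTS-type tetrazolium reagent, 1 h at 37 °C, absorbance at 490 nm. IC50 determined.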

The nature of experiment [12]: Inhibition of PKA.
For experiment [13], the target named is CDK9/cyclin T1 (Homo sapiens, UniProt P50750). The experiment is described as follows: Inhibition of human recombinant CDK9/cyclin T expressed in insect cells assessed as pRB fragment (773 to 928) phosphorylation using [33P]gamma-ATP after 30 mins by scintillation counting.
The target of experiment [14] is Cyclin-dependent kinase 5 (Homo sapiens, UniProt Q00535). As to the kind of experiment: Inhibition of CDK5.
For experiment [15], the system named is SH-SY5Y. As to the kind of experiment: Cytotoxicity against human SH-SY5Y cells by MTS assay. The experiment is classed as cell-based. For orientation: Formazan colour is commonly taken as a measure of viable cells.
In experiment [16] the target is Cyclin-dependent kinase 2/cyclin A (Homo sapiens, UniProt P24941). As to the kind of experiment: Inhibition of human recombinant CDK2/cyclin A expressed in insect cells assessed as histone phosphorylation using [33P]gamma-ATP after 30 mins by scintillation counting.
Experiment [17] is described as follows: Inhibition of PKG.
A short description of experiment [18]: Cytotoxicity against mouse LMM3 cells. The experiment is classed as cell-based.
Experiment [19] has as its system HT-29. The experiment is described as follows: Cytotoxicity against human HT-29 cells. The experiment is classed as cell-based.
Experiment [20] can be described thus: Inhibition of pig brain CK1delta/epsilon assessed as RRKHAAIGSpAYSITA phosphorylation using [33P]gamma-ATP after 30 mins by scintillation counting. On the set-up: species or system Sus scrofa.
Experiment [21] relates to HEp-2. The experiment is described as follows: Cytotoxicity against human Hep2 cells. The class given is cell-based.

5-hydroxytryptamine receptor 2B, sequence (P41595 whole entry): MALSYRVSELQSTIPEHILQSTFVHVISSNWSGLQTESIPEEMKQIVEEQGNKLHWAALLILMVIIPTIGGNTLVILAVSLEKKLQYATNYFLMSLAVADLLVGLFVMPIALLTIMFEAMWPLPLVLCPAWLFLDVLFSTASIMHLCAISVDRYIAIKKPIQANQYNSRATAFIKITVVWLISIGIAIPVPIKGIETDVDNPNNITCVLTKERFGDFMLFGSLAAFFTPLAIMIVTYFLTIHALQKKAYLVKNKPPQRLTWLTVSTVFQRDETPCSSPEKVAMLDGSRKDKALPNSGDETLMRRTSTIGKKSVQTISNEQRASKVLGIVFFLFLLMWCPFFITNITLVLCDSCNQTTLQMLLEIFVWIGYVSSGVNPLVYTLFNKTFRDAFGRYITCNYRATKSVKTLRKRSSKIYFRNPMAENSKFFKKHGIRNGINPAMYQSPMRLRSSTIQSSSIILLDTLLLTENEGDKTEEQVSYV
5-hydroxytryptamine receptor 5A, sequence (P47898 whole entry): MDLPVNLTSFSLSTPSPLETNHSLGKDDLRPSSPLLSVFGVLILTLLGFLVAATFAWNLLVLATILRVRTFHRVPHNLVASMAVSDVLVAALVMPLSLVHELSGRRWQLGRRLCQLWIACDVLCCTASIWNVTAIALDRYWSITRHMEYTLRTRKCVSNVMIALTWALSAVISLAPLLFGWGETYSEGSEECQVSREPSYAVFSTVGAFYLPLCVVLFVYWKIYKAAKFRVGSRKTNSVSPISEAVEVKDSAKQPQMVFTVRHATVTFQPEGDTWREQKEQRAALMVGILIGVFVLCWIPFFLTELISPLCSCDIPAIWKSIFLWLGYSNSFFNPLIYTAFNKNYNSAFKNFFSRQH
Sodium-dependent dopamine transporter, sequence (Q01959 whole entry): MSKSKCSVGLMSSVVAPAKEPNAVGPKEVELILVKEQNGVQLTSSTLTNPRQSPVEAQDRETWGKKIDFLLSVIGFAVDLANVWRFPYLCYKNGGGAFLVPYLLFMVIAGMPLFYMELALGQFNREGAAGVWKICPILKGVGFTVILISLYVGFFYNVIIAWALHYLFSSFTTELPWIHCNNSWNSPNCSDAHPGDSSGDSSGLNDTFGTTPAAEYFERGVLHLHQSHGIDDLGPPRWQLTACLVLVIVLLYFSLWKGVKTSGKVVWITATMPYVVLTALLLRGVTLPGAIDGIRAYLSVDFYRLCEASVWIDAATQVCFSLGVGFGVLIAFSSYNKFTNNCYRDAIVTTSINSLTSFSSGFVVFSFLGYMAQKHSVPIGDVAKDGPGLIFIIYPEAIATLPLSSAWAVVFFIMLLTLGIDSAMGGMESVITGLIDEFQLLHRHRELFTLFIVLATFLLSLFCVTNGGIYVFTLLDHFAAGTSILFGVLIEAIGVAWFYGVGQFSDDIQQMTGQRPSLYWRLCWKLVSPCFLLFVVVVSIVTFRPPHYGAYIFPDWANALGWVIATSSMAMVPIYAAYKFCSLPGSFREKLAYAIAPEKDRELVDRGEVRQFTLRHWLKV
5-hydroxytryptamine receptor 7, sequence (P34969 whole entry): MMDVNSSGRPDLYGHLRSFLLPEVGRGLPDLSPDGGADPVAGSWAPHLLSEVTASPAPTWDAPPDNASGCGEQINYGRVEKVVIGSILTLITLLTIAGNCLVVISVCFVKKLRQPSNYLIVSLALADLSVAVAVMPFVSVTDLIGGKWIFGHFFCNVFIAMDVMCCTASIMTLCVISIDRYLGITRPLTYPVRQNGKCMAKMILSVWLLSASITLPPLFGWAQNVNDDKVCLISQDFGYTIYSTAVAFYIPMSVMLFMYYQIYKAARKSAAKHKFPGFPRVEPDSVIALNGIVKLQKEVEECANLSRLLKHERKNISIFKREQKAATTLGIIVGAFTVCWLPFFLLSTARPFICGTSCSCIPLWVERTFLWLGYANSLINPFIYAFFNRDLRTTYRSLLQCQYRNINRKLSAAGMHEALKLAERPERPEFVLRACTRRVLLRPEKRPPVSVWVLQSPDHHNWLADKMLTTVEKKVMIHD
5-hydroxytryptamine receptor 1D, sequence (P28221 whole entry): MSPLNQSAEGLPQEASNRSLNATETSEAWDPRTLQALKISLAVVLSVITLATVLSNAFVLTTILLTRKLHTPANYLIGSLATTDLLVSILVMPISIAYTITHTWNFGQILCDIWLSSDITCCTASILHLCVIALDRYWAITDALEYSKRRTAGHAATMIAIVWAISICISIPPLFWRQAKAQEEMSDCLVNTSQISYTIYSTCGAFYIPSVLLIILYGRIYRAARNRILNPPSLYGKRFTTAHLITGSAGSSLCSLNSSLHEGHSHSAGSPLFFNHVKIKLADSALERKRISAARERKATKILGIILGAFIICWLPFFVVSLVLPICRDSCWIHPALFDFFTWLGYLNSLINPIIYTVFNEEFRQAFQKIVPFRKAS
D(1B) dopamine receptor, sequence (P21918 whole entry): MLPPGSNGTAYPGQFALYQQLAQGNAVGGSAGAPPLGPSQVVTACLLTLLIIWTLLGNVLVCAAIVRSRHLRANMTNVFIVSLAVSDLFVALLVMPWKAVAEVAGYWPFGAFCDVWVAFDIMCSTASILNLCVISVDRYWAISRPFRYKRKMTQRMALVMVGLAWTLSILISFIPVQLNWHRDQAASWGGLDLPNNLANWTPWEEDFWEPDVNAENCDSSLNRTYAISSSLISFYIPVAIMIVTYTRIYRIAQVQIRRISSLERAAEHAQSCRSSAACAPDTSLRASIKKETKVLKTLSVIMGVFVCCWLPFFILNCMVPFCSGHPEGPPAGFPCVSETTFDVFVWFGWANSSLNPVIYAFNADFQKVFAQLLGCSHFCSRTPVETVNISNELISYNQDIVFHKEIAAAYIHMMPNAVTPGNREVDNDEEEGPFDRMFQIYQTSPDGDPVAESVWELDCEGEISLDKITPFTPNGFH
CDK9/cyclin T1, sequence (O60563 whole entry, the tested form may be a part): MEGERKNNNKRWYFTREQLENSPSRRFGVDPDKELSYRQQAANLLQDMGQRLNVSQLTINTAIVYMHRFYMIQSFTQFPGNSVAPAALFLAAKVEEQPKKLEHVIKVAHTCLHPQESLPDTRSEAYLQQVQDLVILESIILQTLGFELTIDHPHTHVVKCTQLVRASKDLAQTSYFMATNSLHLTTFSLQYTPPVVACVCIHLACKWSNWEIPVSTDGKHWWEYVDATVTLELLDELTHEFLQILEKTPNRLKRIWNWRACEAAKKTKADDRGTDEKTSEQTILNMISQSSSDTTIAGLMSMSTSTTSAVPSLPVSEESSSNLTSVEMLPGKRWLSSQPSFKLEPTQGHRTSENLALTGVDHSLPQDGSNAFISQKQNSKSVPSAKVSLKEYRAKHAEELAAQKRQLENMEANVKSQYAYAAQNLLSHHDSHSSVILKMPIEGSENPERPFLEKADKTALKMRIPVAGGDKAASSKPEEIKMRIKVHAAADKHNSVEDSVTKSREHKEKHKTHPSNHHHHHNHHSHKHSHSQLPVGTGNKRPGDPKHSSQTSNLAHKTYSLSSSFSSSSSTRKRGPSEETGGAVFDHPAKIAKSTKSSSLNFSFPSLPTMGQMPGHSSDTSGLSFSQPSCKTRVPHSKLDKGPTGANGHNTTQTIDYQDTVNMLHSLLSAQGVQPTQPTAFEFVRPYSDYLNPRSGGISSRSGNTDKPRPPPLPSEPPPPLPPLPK
CDK9/cyclin T1, sequence (P50750 whole entry, the tested form may be a part): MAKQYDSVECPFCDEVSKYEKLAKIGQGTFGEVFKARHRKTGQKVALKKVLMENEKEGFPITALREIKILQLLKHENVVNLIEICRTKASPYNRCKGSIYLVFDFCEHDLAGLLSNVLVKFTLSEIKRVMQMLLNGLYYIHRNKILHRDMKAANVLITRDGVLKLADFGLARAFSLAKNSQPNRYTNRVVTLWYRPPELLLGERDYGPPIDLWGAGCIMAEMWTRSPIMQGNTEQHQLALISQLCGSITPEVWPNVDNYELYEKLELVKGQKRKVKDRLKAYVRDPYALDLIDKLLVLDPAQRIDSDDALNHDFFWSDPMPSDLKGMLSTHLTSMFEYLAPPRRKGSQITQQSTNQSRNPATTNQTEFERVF
Cyclin-dependent kinase 5, sequence (Q00535 whole entry): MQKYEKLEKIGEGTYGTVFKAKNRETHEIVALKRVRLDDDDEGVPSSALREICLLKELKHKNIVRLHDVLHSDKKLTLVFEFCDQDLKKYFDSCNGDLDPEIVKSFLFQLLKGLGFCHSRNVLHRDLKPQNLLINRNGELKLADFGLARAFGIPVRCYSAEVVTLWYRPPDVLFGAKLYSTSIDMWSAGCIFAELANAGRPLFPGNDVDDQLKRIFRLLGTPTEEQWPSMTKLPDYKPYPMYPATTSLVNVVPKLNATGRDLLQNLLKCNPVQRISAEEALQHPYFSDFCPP

`COc1cccc2[nH]cc(-c3ccnc(N)n3)c12`: the Ki – broadly, a dissociation constant, usually derived from enzyme kinetics or from competition with a known ligand – in experiment [1] is 1.35 µM; in experiment [2], 1.53 µM; in experiment [3], above 10 µM; in experiment [4] it was 0.088 µM; in [6], above 10 µM; in [7], above 10 µM. The molecule also displayed a Ki in [8] of 1.99 µM. Moreover, the IC50 (usually the concentration that gives 50% inhibition) in experiment [5] is above 10 µM; in experiment [9] it was above 10 µM; in experiment [10], 40 µM; in experiment [11] (Homo sapiens, A549, 72 h), above 420 µM.

Regarding `Nc1nccc(-c2c[nH]c3cccc(O)c23)n1` [MERIDIANIN A], the Ki is 0.684 µM in [1]; above 10 µM in experiment [3]; 0.15 µM in [4]; above 10 µM in experiment [5]; above 10 µM in [6]; above 10 µM in experiment [7]. In [9], this molecule registered a Ki of 2.35 µM. In addition, the IC50 was above 10 µM in experiment [2]; 11 µM in experiment [12]; 2.4 µM in [13]; 3.5 µM in experiment [14]; above 30 µM in experiment [15]; 3.1 µM in experiment [16]. The half-maximal inhibitory concentration (IC50) in experiment [17] was 200 µM; in experiment [18], above 100 µM; in experiment [19], above 100 µM; in [20] it was 1.1 µM; in experiment [21], above 100 µM; in experiment [8], above 10 µM. Further, the IC50 was determined as 12 µM in experiment [10] and 15 µM in experiment [11] (Homo sapiens, A549, 72 h).

`CCN(CC)c1nccc(-c2c[nH]c3cc(Cl)ccc23)n1` [MERIDOQUIN]: the IC50 in experiment [10] is 200 µM; in experiment [11] (Homo sapiens, A549, 72 h), above 333 µM.

In experiment [11] (a549), `CC1=C[C@H]2O[C@@H]3C[C@H]4OC(=O)/C=C\C=C\[C@H]([C@@H](C)O)OCC/C(C)=C/C(=O)OC[C@@]2(CC1)[C@]4(C)[C@]31CO1` [RORIDIN E] yielded an IC50 below 9.7 µM.

As to `Nc1nc(Br)ncc1-c1c[nH]c2cccc(O)c12` [PSAMMOPEMMIN A], the IC50 in experiment [1], in experiment [2], in [3], in [4], in experiment [5] and in [8] was above 10 µM in each case. Further, the IC50 in experiment [9] is above 10 µM; in [10] it was above 33 µM; in experiment [11] (Homo sapiens, A549, 72 h), above 219 µM. In addition, the Ki in [6] and in experiment [7] was above 10 µM throughout.

On to `Nc1nc(Cl)ncc1-c1c[nH]c2cccc(O)c12`, for which the IC50 in [1], in experiment [2], in [3], in [4], in experiment [6] and in [8] was above 10 µM throughout. Further, the IC50 in experiment [9] was above 10 µM; in [10] it was above 38 µM; in experiment [11] (Homo sapiens, A549, 72 h) it was above 256 µM. Besides, the figures for the Ki in experiment [5] and in [7] were 7.04 µM and above 10 µM, respectively.
